Read-outs that look alike come from different tables or passages of the source.
Legend:
[1] = tested on: panel of approximately sixty human tumor cell lines; test: NCI one-dose primary anticancer assay; format: cell-based; conditions: for anticancer activity in words / number of cell lines against which the compound was effective: 1 dose 10 μM; for activity at 10 µM: Homo sapiens, 60 cell, 48 h
In short: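 NCI DTP single-dose screen on approximately sixty human tumor cell lines from nine cancer types. Test compound added at 10⁻⁵ M and cultures incubated 48 h. End point by sulforhodamine B protein staining, read spectrophotometrically. Result expressed as percent growth of treated cells relative to untreated control cells.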

[2] = tested on: SARS CoV Urbani; test: microbe, parasite or virus in culture; format: cell-based, SARS coronavirus; conditions: for EC50: Severe acute respiratory syndrome coronavirus
[3] = tested on: Flu A (H5N1) Duck/MN/1525/81; format: cell-based
[4] = tested on: four strains of influenza virus; test: Primary antiviral assay, influenza strains taken together; format: cell-based
[5] = tested on: Flu A (H1N1) California/07/2009; test: Primary antiviral assay; format: cell-based
[6] = tested on: Flu A (H3N2) Perth/16/2009; test: Primary antiviral assay; format: cell-based
[7] = tested on: Flu B Florida/4/2006; test: Primary antiviral assay; format: cell-based
[8] = tested on: respiratory viruses panel (Flu A (H1N1), Flu A (H3N2), Flu A (H5N1), Flu B, SARS CoV); format: cell-based
[9] = tested on: uninfected cells
[10] = tested on: Leukemia subpanel tumor cell lines; test: NCI five-dose anticancer assay; format: cell-based, human; conditions: for GI50: Homo sapiens; for TGI: Leukemia subpanel average, five concentrations
In short: (§1)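 Approximately sixty human tumor cell lines from nine cancer types, tested by the NCI DTP protocol. Test compound given at five 10-fold dilutions (100, 10, 1, 0.1, 0.01 μM) with 48 h continuous exposure. SRB protein staining read spectrophotometrically at time zero, in untreated control and in treated wells. […] MG_MID averages each parameter over all cell lines.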

[11] = tested on: NSC lung cancer cell lines; test: NCI five-dose anticancer assay; format: cell-based, human; conditions: 48 h; for GI50: Homo sapiens; for TGI: NSC lung cancer subpanel average, five concentrations
In short: as §1

[12] = tested on: Colon cancer cell lines; test: NCI five-dose anticancer assay; format: cell-based, human; conditions: 48 h; for TGI: Colon cancer subpanel average, five concentrations; for GI50: Homo sapiens
In short: as §1

[13] = tested on: CNS cancer cell lines; test: NCI five-dose anticancer assay; format: cell-based, human; conditions: 48 h; for TGI: CNS cancer subpanel average, five concentrations; for GI50: Homo sapiens
In short: as §1

[14] = tested on: Melanoma cell lines; test: NCI five-dose anticancer assay; format: cell-based, human; conditions: 48 h; for GI50: Homo sapiens; for TGI: Melanoma subpanel average, five concentrations
In short: as §1

[15] = tested on: Ovarian cancer cell lines; test: NCI five-dose anticancer assay; format: cell-based, human; conditions: 48 h; for GI50: Homo sapiens; for TGI: Ovarian cancer subpanel average, five concentrations
In short: as §1

[16] = tested on: Renal cancer cell lines; test: NCI five-dose anticancer assay; format: cell-based, human; conditions: 48 h; for GI50: Homo sapiens; for TGI: Renal cancer subpanel average, five concentrations
In short: as §1

[17] = tested on: Breast cancer cell lines; test: NCI five-dose anticancer assay; format: cell-based, human; conditions: 48 h; for TGI: Breast cancer subpanel average, five concentrations
In short: as §1

[18] = tested on: panel of approximately sixty tumor cell lines; test: NCI five-dose anticancer assay; format: cell-based; conditions: Homo sapiens, read-out: GI50 MG_MID
In short: as §1

[19] = tested on: Prostate cancer cell lines; test: NCI five-dose anticancer assay; format: cell-based; conditions: Homo sapiens, 48 h
In short: as §1

[20] = tested on: MOLT-4; test: NCI five-dose anticancer assay; format: cell-based, human; conditions: MOLT-4, Leukemia; 48 h
In short: as §1

[21] = tested on: HS 578T; test: NCI five-dose anticancer assay; format: cell-based, human; conditions: Breast cancer, 48 h
In short: as §1

[22] = in vitro
[23] = 50% effective (virus-inhibitory) concentration

Compound: COc1ccc(C2CC(c3ccc4ccccc4c3)=NN2C2SC(=O)NC2=O)cc1 (centres unmarked) [1a, 5-[5-(4-Methoxyphenyl)-3-naphthalen-2-yl-4,5-dihydropyrazol-1-yl]-thiazolidine-2,4-dione]
- anticancer activity in words [1]: did not show any activity
- activity at 10 µM ([1]; read-out: Mean growth %): 102%
- activity at 10 µM ([1]; read-out: Range of growth %): 77.5 to 114%
- SI [2]: 0
- EC50 [2]: > 23.5 µM

Compound: Cc1ccc(NC(=O)CN2C(=O)SC(N3N=C(c4ccc5ccccc5c4)CC3c3ccc(Cl)cc3)C2=O)cc1 (centres unmarked) [2b, 2-{5-[5-(4-Chlorophenyl)-3-naphthalen-2-yl-4,5-dihydropyrazol-1-yl]-2,4-dioxothiazolidin-3-yl}-N-p-tolylacetamide]
- SI [2]: 0
- EC50 [2]: > 351 µM

Compound: CCN1CCN(CN2C(=O)SC(N3N=C(c4ccc5ccccc5c4)CC3c3ccc(Cl)cc3)C2=O)CC1 (centres unmarked) [3e, 5-[5-(4-Chlorophenyl)-3-naphthalen-2-yl-4,5-dihydropyrazol-1-yl]-3-(4-ethylpiperazin-1-ylmethyl)-thiazolidine-2,4-dione]
- SI [2]: 0
- EC50 [2]: > 16.8 µM

Compound: COc1ccc(C2CC(c3ccc4ccccc4c3)=NN2C2SC(=O)N(CN3CCN(Cc4ccccc4)CC3)C2=O)cc1 (centres unmarked) [3d, 3-(4-Benzylpiperazin-1-ylmethyl)-5-[5-(4-methoxyphenyl)-3-naphthalen-2-yl-4,5-dihydropyrazol-1-yl]-thiazolidine-2,4-dione]
- activity at 10 µM ([1]; read-out: Mean growth %): 103%
- activity at 10 µM ([1]; read-out: Range of growth %): 74.5 to 127%

Compound: O=C1NC(=O)C(N2N=C(c3ccc4ccccc4c3)CC2c2ccc(Cl)cc2)S1 (centres unmarked) [1b, 5-[5-(4-Chlorophenyl)-3-naphthalen-2-yl-4,5-dihydropyrazol-1-yl]-thiazolidine-2,4-dione]
- anticancer activity in words [1]: did not show any activity
- activity at 10 µM ([1]; read-out: Mean growth %): 105%
- activity at 10 µM ([1]; read-out: Range of growth %): 74.9 to 170%
- SI [2]: 0
- EC50 [2]: > 23.2 µM

Compound: COc1ccc(C2CC(c3ccc4ccccc4c3)=NN2C2SC(=O)N(CN3CCOCC3)C2=O)cc1 (centres unmarked) [3b, 5-[5-(4-Methoxyphenyl)-3-naphthalen-2-yl-4,5-dihydropyrazol-1-yl]-3-morpholin-4-ylmethylthiazolidine-2,4-dione]
- activity at 10 µM ([1]; read-out: Mean growth %): 99.5%
- activity at 10 µM ([1]; read-out: Range of growth %): 67.5 to 122%

Compound: COc1ccc(C2CC(c3ccc4ccccc4c3)=NN2C2SC(=O)N(CN3CCN(C(C)=O)CC3)C2=O)cc1 (centres unmarked) [3c, 3-(4-Acetylpiperazin-1-ylmethyl)-5-[5-(4-methoxyphenyl)-3-naphthalen-2-yl-4,5-dihydro-pyrazol-1-yl]-thiazolidine-2,4-dione]
- activity at 10 µM ([1]; read-out: Mean growth %): 101%
- activity at 10 µM ([1]; read-out: Range of growth %): 82.2 to 126%

Compound: COc1ccc(C2CC(c3ccc4ccccc4c3)=NN2C2SC(=O)N(CN3CCCCC3)C2=O)cc1 (centres unmarked) [3a, 5-[5-(4-Methoxyphenyl)-3-naphthalen-2-yl-4,5-dihydropyrazol-1-yl]-3-piperidin-1-ylmethylthiazolidine-2,4-dione]
- activity at 10 µM ([1]; read-out: Mean growth %): 101%
- activity at 10 µM ([1]; read-out: Range of growth %): 69.5 to 113%

Compound: COc1ccc(C2CC(c3ccc4ccccc4c3)=NN2C2SC(=O)N(CC(=O)Nc3ccc(C)cc3)C2=O)cc1 (centres unmarked) [2a, 2-{5-[5-(4-Methoxyphenyl)-3-naphthalen-2-yl-4,5-dihydropyrazol-1-yl]-2,4-dioxothiazolidin-3-yl}-N-p-tolylacetamide]
- anticancer activity in words [1]: did not show any activity
- activity at 10 µM ([1]; read-out: Mean growth %): 99.2%
- activity at 10 µM ([1]; read-out: Range of growth %): 76.6 to 114%
- SI [3]: >16.3
- SI [2]: 0
- EC50 [2]: > 313 µM
- activity against other influenza strains, in words [4]: did not have significant activity

Compound: CC(=O)N1CCN(CN2C(=O)SC(N3N=C(c4ccc5ccccc5c4)CC3c3ccc(Cl)cc3)C2=O)CC1 (centres unmarked) [3f, 3-(4-Acetylpiperazin-1-ylmethyl)-5-[5-(4-chlorophenyl)-3-naphthalen-2-yl-4,5-dihydropyrazol-1-yl]-thiazolidine-2,4-dione]
- anticancer activity in words [1]: did not show any activity
- activity at 10 µM ([1]; read-out: Mean growth %): 102%
- activity at 10 µM ([1]; read-out: Range of growth %): 76.4 to 131%

Compound: COc1ccc(C2CC(c3ccccc3)=NN2C(=O)/C=C2\SC(=O)NC2=O)cc1 (centres unmarked) [4a, 5-{2-[5-(4-Methoxyphenyl)-3-phenyl-4,5-dihydropyrazol-1-yl]-2-oxoethylidene}-thiazolidine-2,4-dione]
- anticancer activity in words [1]: moderately effective against few cell lines
- activity at 10 µM ([1]; read-out: Mean growth %): 96.6%
- activity at 10 µM ([1]; read-out: Range of growth %): 39.1 to 147%

Compound: COc1ccc(NC(=O)CN2C(=O)SC(N3N=C(c4ccc5ccccc5c4)CC3c3ccc(Cl)cc3)C2=O)cc1 (centres unmarked) [2c, 2-{5-[5-(4-Chlorophenyl)-3-naphthalen-2-yl-4,5-dihydropyrazol-1-yl]-2,4-dioxothiazolidin-3-yl}-N-(4-methoxyphenyl)-acetamide]
- SI [2]: 0
- EC50 [2]: > 342 µM

Compound: oseltamivir carboxylate [Oseltamirvir-carboxylate]
- EC50 [5, 23]: 19 µM
- SI ([5]; […]): >1.9
- EC50 [6, 23]: 3.06 µM
- SI ([6]; […]): >11
- EC50 [3]: 0.11 µM
- SI [3]: >326
- EC50 [7, 23]: 3.52 µM
- SI ([7]; […]): >10
- activity of positive controls, in words [8]: active as expected
- CC50 [9]: > 35.2 µM

Compound: COc1ccc(NC(=O)CN2C(=O)S/C(=C\C(=O)N3N=C(c4ccc5ccccc5c4)CC3c3ccc(OC)cc3)C2=O)cc1 (centres unmarked) [5d, N-(4-Methoxyphenyl)-2-(5-{2-[5-(4-methoxyphenyl)-3-naphthalen-2-yl-4,5-dihydropyrazol-1-yl]-2-oxoethylidene}-2,4-dioxothiazolidin-3-yl)-acetamide]
- anticancer activity in words [1]: did not show any activity
- activity at 10 µM ([1]; read-out: Mean growth %): 98%
- activity at 10 µM ([1]; read-out: Range of growth %): 74.7 to 119%

Compound: COc1ccc(C2=NN(C(=O)/C=C3\SC(=O)NC3=O)C(c3ccccc3O)C2)cc1 (centres unmarked) [4d, 5-{2-[5-(2-Hydroxyphenyl)-3-(4-methoxyphenyl)-4,5-dihydropyrazol-1-yl]-2-oxoethylidene}-thiazolidine-2,4-dione]
- number of cell lines against which the compound was effective [1]: 12 cell lines
- activity at 10 µM ([1]; read-out: Mean growth %): 60.1%
- activity at 10 µM ([1]; read-out: Range of growth %): -27.3 to 160%
- GI50 ([10]; 48 h): 3.28 µM
- GI50 ([10]; read-out: GI50 values range): 2.12 to 4.58 µM
- TGI ([10]; 48 h): 25.31 µM
- GI50 [11]: 7.91 µM
- TGI [11]: 42.06 µM
- TGI [12]: 21.01 µM
- GI50 [12]: 5.73 µM
- TGI [13]: 24.10 µM
- GI50 [13]: 7.57 µM
- GI50 [14]: 8.07 µM
- TGI [14]: 28.21 µM
- GI50 [15]: 11.4 µM
- TGI [15]: 79.20 µM
- GI50 [16]: 8.13 µM
- TGI [16]: 44.04 µM
- TGI [17]: 47.30 µM
- GI50 ([17]; Homo sapiens): 6.5 µM
- GI50 [18]: 7.02 µM

Compound: COc1ccc(C2CC(c3ccc4ccccc4c3)=NN2C(=O)/C=C2\SC(=O)NC2=O)cc1 (centres unmarked) [4e, 5-{2-[5-(4-Methoxyphenyl)-3-naphthalen-2-yl-4,5-dihydropyrazol-1-yl]-2-oxoethylidene}-thiazolidine-2,4-dione]
- anticancer activity in words [1]: did not show any activity
- activity at 10 µM ([1]; read-out: Mean growth %): 99.7%
- activity at 10 µM ([1]; read-out: Range of growth %): 78.7 to 132%

Compound: O=C1NC(=O)/C(=C/C(=O)N2N=C(c3ccc4ccccc4c3)CC2c2ccc(Cl)cc2)S1 (centres unmarked) [4f, 5-{2-[5-(4-Chlorophenyl)-3-naphthalen-2-yl-4,5-dihydropyrazol-1-yl]-2-oxoethylidene}-thiazolidine-2,4-dione]
- number of cell lines against which the compound was effective [1]: 18 cell lines
- activity at 10 µM ([1]; read-out: Mean growth %): 51%
- activity at 10 µM ([1]; read-out: Range of growth %): -5.27 to 109%
- GI50 ([10]; read-out: GI50 values range): 1.64 to 3.2 µM
- TGI ([10]; 48 h): 7.38 µM
- GI50 [11]: 3.52 µM
- TGI [11]: 61.59 µM
- TGI [12]: 63.20 µM
- GI50 [12]: 3.53 µM
- TGI [13]: 31.99 µM
- GI50 [13]: 4.09 µM
- GI50 [14]: 4.08 µM
- TGI [14]: 45.88 µM
- GI50 [15]: 9.79 µM
- TGI [15]: 79.83 µM
- GI50 [16]: 4.66 µM
- TGI [16]: 53.25 µM
- GI50 [19]: 4.61 µM
- TGI [17]: 15.85 µM
- GI50 [18]: 4.38 µM
- TGI [20]: 7.41 µM
- TGI [21]: 8.26 µM

Compound: NC(=O)c1ncn([C@@H]2O[C@H](CO)[C@@H](O)[C@H]2O)n1 [Ribavirin]
- activity of positive controls, in words [8]: active as expected
- CC50 [22]: > 348 µM
